ChEMBL document CHEMBL1157101, “A series of alpha-heterocyclic carboxaldehyde thiosemicarbazones inhibit topoisomerase IIalpha catalytic activity” (J Med Chem, 2010)
Structures can show the parent of a compound that is named as a salt. The source made the active and inactive calls. No cut-off for these calls is given here.

What was measured:
[1] = tested on: CCRF S-180; test: Antitumor activity against mouse S180 cells transplanted in Kunming mouse assessed as inhibition of tumor growth at 50 mg/kg/day, iv for 2 days; format: functional; conditions: CCRF S-180, 48 h
Method in brief: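 Female Kunming mice, 7 weeks old, 18-22 g, were inoculated sc in the right armpit with S-180 sarcoma. Dosing started the next day: the drug iv, vehicle controls normal saline. After treatment, mice were killed, and solid tumors were excised and weighed. Inhibitory rate (%) = (mean control tumor weight − mean treated tumor weight)/mean control tumor weight × 100.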

[2] = tested on: Mus musculus; test: Toxicity in Kunming mouse bearing mouse S180 cells assessed as change in body weight at 50 mg/kg/day, ip for 2 days (reference value: 18.1 g); format: organism-based, CCRF S-180; parameters: route intraperitoneal; conditions: in vivo, 48 h
[3] = tested on: SGC-7901; test: Antiproliferative activity against human SGC7901 cells after 72 hrs by sulforhodamine B assay; format: functional, cell-based; conditions: SGC-7901, 72 h
Method in brief: (§1)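 Cells seeded and exposed in triplicate to graded compound concentrations for 72 h. Suspension cells read by MTT conversion to coloured product; adherent cells read by sulforhodamine B. IC50 (50% growth inhibition versus untreated control) derived by the Logit method.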

[4] = tested on: HL-60; test: Antiproliferative activity against human HL60 cells after 72 hrs by sulforhodamine B assay; format: functional, cell-based; conditions: HL-60, 72 h, in the assay text read “MTT assay” for “sulforhodamine B assay”; method in brief: as §1
[5] = tested on: HeLa; test: Antiproliferative activity against human HeLa cells after 72 hrs by sulforhodamine B assay; format: functional, cell-based; method in brief: as §1
[6] = tested on: HT-29; test: Antiproliferative activity against human HT-29 cells after 72 hrs by sulforhodamine B assay; format: functional, cell-based; conditions: HT-29, 72 h; method in brief: as §1
[7] = molecular target: T1, DNA topoisomerase 2-alpha (Homo sapiens, UniProt P11388); test: Inhibition of human topoisomerase 2 alpha-mediated decatenation of kDNA at 100 uM after 15 mins
[8] = tested on: KB; test: Antiproliferative activity against human KB cells after 72 hrs by sulforhodamine B assay; format: functional, cell-based; method in brief: as §1
[9] = Antiproliferative activity against human KB/VCR cells after 72 hrs by sulforhodamine B assay; format: functional, cell-based; method in brief: as §1
[10] = Antiproliferative activity against human MCF7/ADR cells after 72 hrs by sulforhodamine B assay; format: functional, cell-based; conditions: NCI/ADR-RES; method in brief: as §1
[11] = Antiproliferative activity against human K562/A02 cells after 72 hrs by sulforhodamine B assay; format: functional, cell-based; conditions: K562/A02, 72 h, in the assay text read “MTT assay” for “sulforhodamine B assay”; method in brief: as §1
[12] = tested on: Nucleic Acid; test: Inhibition of Fenton's reaction mediated DNA strand break in Escherichia coli pBR322 at 0.1 to 1 uM by gel electrophoresis; format: nucleic-acid assay
Method in brief: (§2)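 pBR322 (0.2 μg) incubated 30 min at room temperature in 13 mM Hepes pH 7.2 with 1 mM H2O2 and 10 μM FeSO4 plus compound. Run on 1% agarose containing 0.1 μg/mL ethidium bromide at 90 V for 60 min. Bands quantified; % supercoiled = 1.4SC/(L+OC+1.4SC)×100.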

[13] = tested on: HT-29; test: Cell cycle arrest in nocodazole pretreated human HT-29 cells assessed as accumulation at M phase at 10 uM after 24 hrs; format: functional, cell-based
Method in brief: (§3)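 HT-29 cells stained with propidium iodide; cell-cycle distribution determined by flow cytometry.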

[14] = tested on: HT-29; test: Cell cycle arrest in nocodazole pretreated human HT-29 cells assessed as accumulation at M phase at 5 uM after 24 hrs; format: functional, cell-based; method in brief: as §3
[15] = tested on: Nucleic Acid; test: Inhibition of Fenton's reaction mediated DNA strand break in Escherichia coli pBR322 at 1 to 100 uM by gel electrophoresis; format: nucleic-acid assay; method in brief: as §2
[16] = tested on: Nucleic Acid; test: Inhibition of Fenton's reaction mediated DNA strand break in Escherichia coli pBR322 by gel electrophoresis; format: nucleic-acid assay; method in brief: as §2
[17] = molecular target: T1, DNA topoisomerase 2-alpha; test: Inhibition of human topoisomerase 2alpha-mediated relaxation of pBR322 up to 125 uM

T1 sequence (P11388 whole entry): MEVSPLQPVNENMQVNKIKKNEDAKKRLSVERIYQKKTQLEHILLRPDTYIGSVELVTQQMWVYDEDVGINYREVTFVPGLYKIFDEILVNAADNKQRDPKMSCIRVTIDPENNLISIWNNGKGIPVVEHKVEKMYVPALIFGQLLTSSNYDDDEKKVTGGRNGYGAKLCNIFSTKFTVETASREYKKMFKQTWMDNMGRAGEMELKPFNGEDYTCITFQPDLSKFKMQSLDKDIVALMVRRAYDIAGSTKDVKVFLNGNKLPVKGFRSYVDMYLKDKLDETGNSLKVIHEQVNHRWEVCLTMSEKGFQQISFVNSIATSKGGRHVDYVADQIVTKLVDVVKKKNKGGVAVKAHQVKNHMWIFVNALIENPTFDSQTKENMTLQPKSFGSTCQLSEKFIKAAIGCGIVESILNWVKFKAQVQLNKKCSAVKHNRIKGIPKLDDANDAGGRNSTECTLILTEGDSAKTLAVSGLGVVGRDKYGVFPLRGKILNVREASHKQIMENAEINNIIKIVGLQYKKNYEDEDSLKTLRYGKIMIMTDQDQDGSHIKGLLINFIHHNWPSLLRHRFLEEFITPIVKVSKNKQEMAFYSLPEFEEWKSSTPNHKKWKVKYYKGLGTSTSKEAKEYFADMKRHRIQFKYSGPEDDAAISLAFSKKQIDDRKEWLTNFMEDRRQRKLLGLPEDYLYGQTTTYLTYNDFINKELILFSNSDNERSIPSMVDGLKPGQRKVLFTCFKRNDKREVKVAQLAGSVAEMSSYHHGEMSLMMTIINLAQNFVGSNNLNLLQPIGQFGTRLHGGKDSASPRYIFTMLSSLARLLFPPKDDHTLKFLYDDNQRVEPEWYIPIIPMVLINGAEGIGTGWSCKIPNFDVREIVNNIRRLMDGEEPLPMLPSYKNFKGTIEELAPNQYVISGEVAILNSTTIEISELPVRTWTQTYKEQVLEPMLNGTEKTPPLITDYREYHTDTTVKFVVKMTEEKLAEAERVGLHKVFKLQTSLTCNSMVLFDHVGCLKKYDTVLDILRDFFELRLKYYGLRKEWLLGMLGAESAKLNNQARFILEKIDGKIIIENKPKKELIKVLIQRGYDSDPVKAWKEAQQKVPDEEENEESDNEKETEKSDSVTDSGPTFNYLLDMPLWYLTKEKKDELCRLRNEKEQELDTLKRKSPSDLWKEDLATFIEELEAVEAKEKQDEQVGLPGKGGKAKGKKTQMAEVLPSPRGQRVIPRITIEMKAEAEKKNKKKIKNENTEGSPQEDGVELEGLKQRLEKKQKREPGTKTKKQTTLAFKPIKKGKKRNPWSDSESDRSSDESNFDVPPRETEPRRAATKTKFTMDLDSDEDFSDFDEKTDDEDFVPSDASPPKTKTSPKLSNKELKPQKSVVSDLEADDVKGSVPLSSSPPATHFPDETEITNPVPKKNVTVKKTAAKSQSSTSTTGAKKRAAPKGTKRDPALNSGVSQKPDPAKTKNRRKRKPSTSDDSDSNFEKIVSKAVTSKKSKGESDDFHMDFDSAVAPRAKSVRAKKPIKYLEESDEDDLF

| Compound | IC50 [3] [µM] | IC50 [4] [µM] | IC50 [5] [µM] | IC50 [6] [µM] | inhibition (active/not active) [7] | other results |
| --- | --- | --- | --- | --- | --- | --- |
| O=c1[nH]cc(F)c(=O)[nH]1 [FLUOROURACIL] | – | – | – | – | – | inhibition in vivo at 50 mg/kg/day [1]: 80.7%; Activity [2]: 27.5 g |
| S=C(N/N=C/c1ccc2ccccc2n1)Nc1cccc(Br)c1 | 78.6 | 53.8 | 70 | 58.9 | – | – |
| FC(F)(F)c1ccc(NC(=S)N/N=C/c2ccc3ccccc3n2)cc1 | 72.2 | 34.9 | 59.1 | 63.9 | – | – |
| S=C(N/N=C/c1ccc2ccccc2n1)Nc1ccccc1 | 26.5 | 9.13 | 27.4 | 17 | – | – |
| FC(F)(F)c1ccccc1NC(=S)N/N=C/c1ccc2ccccc2n1 | 20.7 | 13.2 | 18.8 | 18.1 | – | – |
| COc1ccc(C)cc1NC(=S)N/N=C/c1ccc2ccccc2n1 | > 100 | > 100 | > 100 | > 100 | – | – |
| NC(=S)N/N=C/c1ccc2ccccc2n1 | 32.7 | > 100 | 0.96 | 100 | inactive | – |
| N#Cc1ccc(NC(=S)N/N=C/c2ccc3ccccc3n2)cc1 | 23.7 | 4.66 | 20 | 15.6 | – | – |
| NC(=S)N/N=C/c1nc2ccccc2c2ncccc12 | 7.36 | > 100 | 21.9 | 11.5 | Active | – |
| COc1ccc(NC(=S)N/N=C/c2ccc3ccccc3n2)cc1 | 89.6 | 43.8 | 72.6 | 82.3 | – | – |
| NC(=S)N/N=C/c1cc2ccccc2s1 | > 100 | > 100 | 6.77 | 99.2 | inactive | – |
| S=C(N/N=C/c1ccc2ccccc2n1)Nc1ccc(Cl)cc1 | 87.6 | > 100 | > 100 | 97.2 | – | – |
| CC[C@]1(O)C[C@H]2CN(CCc3c([nH]c4ccccc34)[C@@](C(=O)OC)(c3cc4c(cc3OC)N(C=O)[C@H]3[C@@](O)(C(=O)OC)[C@H](OC(C)=O)[C@]5(CC)C=CCN6CC[C@]43[C@@H]65)C2)C1 [VINCRISTINE] | – | – | – | – | – | IC50 [8]: 0.01 µM; IC50 [9]: 0.84 µM |
| CN(C)C(=S)N/N=C/c1nc2ccccc2c2ncccc12 | 0.04 | 0.43 | 1.72 | 0.04 | Active | – |
| S=C(NCc1ccccc1)N/N=C/c1ccc2ccccc2n1 | 53.7 | 21.9 | 62.8 | 75.7 | – | – |
| Fc1ccc(NC(=S)N/N=C/c2ccc3ccccc3n2)cc1 | 32.3 | 17 | 33.2 | 28.5 | – | – |
| Cc1ccc(NC(=S)N/N=C/c2ccc3ccccc3n2)cc1 | 92.9 | 78.3 | 86 | 85.5 | – | – |
| S=C(N/N=C/c1ccc2ccccc2n1)Nc1ccccc1Br | > 100 | > 100 | > 100 | > 100 | – | – |
| CN(C)C(=S)N/N=C/c1cc2cccnc2s1 | 21.4 | > 100 | 48.4 | 13.4 | Active | – |
| COc1cccc(NC(=S)N/N=C/c2ccc3ccccc3n2)c1 | 79.4 | 71.2 | 74.5 | 82.4 | – | – |

| Compound | IC50 [3] [µM] | IC50 [4] [µM] | IC50 [5] [µM] | IC50 [6] [µM] | inhibition (active/not active) [7] | other results |
| --- | --- | --- | --- | --- | --- | --- |
| NC(=S)N/N=C/c1ccc2cccnc2n1 | > 100 | > 100 | > 100 | 12.8 | inactive | – |
| S=C(N/N=C/c1ccc2ccccc2n1)Nc1cccc(Cl)c1 | 61.3 | 28.8 | 52.5 | 48.1 | – | – |
| CN(C)C(=S)N/N=C/c1cnc2ccccc2n1 | 0.17 | 0.09 | 0.75 | 0.45 | Active | – |
| COc1cccc2c1C(=O)c1c(O)c3c(c(O)c1C2=O)C[C@@](O)(C(=O)CO)C[C@@H]3O[C@H]1C[C@H](N)[C@H](O)[C@H](C)O1 [DOXORUBICIN HYDROCHLORIDE] | – | – | – | – | – | IC50 [10]: 44.9 µM; IC50 [11]: 23.8 µM |
| Cc1ccc(NC(=O)N/N=C/c2ccc3ccccc3n2)cc1 | > 100 | > 100 | > 100 | > 100 | – | – |
| Cc1cccc(NC(=S)N/N=C/c2ccc3ccccc3n2)c1 | > 100 | > 100 | > 100 | > 100 | – | – |
| Fc1cccc(NC(=S)N/N=C/c2ccc3ccccc3n2)c1 | 79.9 | 43.8 | 70.1 | 74.7 | inactive | – |
| Cc1ccccc1NC(=S)N/N=C/c1ccc2ccccc2n1 | > 100 | 73.2 | > 100 | 42.2 | inactive | – |
| COc1ccccc1NC(=S)N/N=C/c1ccc2ccccc2n1 | > 100 | 91.7 | > 100 | > 100 | – | – |
| CC(=O)N(O)CCCCCNC(=O)CCC(=O)N(O)CCCCCNC(=O)CCC(=O)N(O)CCCCCN | – | – | – | – | – | inhibition [12]: Active; Activity [13]: Active; Activity [14]: Active; inhibition [15]: Active; inhibition [16]: Dose-dependent effect; inhibition [17]: inactive |
| NC(=S)N/N=C/c1cnc2ccccc2n1 | > 100 | > 100 | > 100 | > 100 | – | – |
| NC(=S)N/N=C/c1nc2ccccc2s1 | > 100 | > 100 | 5.35 | > 100 | inactive | – |
| Cc1csc2sc(/C=N/NC(N)=S)c(C)c12 | > 100 | > 100 | 1.12 | 57.5 | inactive | – |
| CN(C)C(=S)N/N=C/c1ccc2cccnc2n1 | 0.63 | 0.56 | 0.97 | 0.41 | Active | – |
| S=C(N/N=C/c1ccc2ccccc2n1)Nc1ccc(Br)cc1 | 69.4 | 27.5 | 56.8 | 54.4 | – | – |
| NC(=S)N/N=C/c1cc2cccnc2s1 | 100 | > 100 | 6.29 | > 100 | – | – |
| Fc1ccccc1NC(=S)N/N=C/c1ccc2ccccc2n1 | > 100 | > 100 | > 100 | > 100 | – | – |
| CN(C)C(=S)N/N=C/c1nc2ccccc2s1 | 0.83 | 3.68 | 2.1 | 0.25 | Active | – |
| CC(C)c1cccc(C(C)C)c1NC(=S)N/N=C/c1ccc2ccccc2n1 | 23.5 | 19.5 | 16.4 | 20.7 | – | – |
